Measurements reported in ChEMBL document CHEMBL3085768, “Structure-guided design of potent diazobenzene inhibitors for the BET bromodomains” (J Med Chem, 2013).
Calls of active or inactive are those of the source. No cut-off for these calls is given here.

Legend:
[1] = molecular target: T1, Bromodomain-containing protein 4 (Homo sapiens, UniProt O60885); assay: Displacement of fluorescein-labeled MS574 from recombinant human BRD4 BrD2 after 1 hr by fluorescence anisotropy assay
Summary of the method: (§1)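 Competition fluorescence anisotropy with His-tag-removed recombinant bromodomain (Ni-IDA purified, thrombin cleaved) at 0.25–1 µM, chosen so that 50–80% of probe is bound. FITC-labeled probe at 80 nM (≤2Kd), unlabeled ligand titrated, in PBS pH 7.4, read after 1 h at 25 °C. IC50 from curve fit, converted to Ki with the Nikolovska-Coleska correction to Cheng-Prusoff (one-site competitive). The resolvable Ki is limited by the probe Kd.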

[2] = molecular target: T1, Bromodomain-containing protein 4; assay: Displacement of fluorescein-labeled MS574 from recombinant human BRD4 BrD1 after 1 hr by fluorescence anisotropy assay; summary of the method: as §1
[3] = molecular target: Bromodomain-containing protein 4 (Mus musculus) (UniProt Q9ESU6); assay: (§2) Inhibition of BRD4 in LPS-stimulated mouse RAW264.7 cells assessed as inhibition of NF-kappaB-mediated IL-6 expression preincubated for 30 mins followed by LPS stimulation measured after 24 hrs by ELISA; assay type: cell-based
Summary of the method: (§3)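 RAW264.7 cells grown in DMEM/10% FBS at 37 °C, 5% CO2, plated at 3 × 10^5 cells/mL, pretreated with inhibitor for 30 min. Medium was then replaced with LPS (1 µg/mL) plus inhibitor for 24 h. Compounds were diluted from DMSO to 0.28–50000 nM, final DMSO 0.05% (v/v). Supernatant IL-6 was measured by mouse ELISA read at 570 nm.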

[4] = molecular target: T2, Bromodomain-containing protein 4 (Mus musculus, UniProt Q9ESU6); assay: as §2; assay type: cell-based; summary of the method: as §3
[5] = molecular target: Bromodomain-containing protein 4 (Mus musculus) (UniProt Q9ESU6); assay: (§4) Inhibition of BRD4 in LPS-stimulated mouse RAW264.7 cells assessed as inhibition of NF-kappaB-mediated nitric oxide production preincubated for 30 mins followed by LPS stimulation measured after 24 hrs by spectrophotometric analysis; assay type: cell-based
Summary of the method: (§5)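 RAW264.7 cells in DMEM/10% FBS, plated at 3 × 10^5 cells/mL, pretreated with inhibitor 30 min, then LPS (1 µg/mL) plus inhibitor for 24 h. Inhibitor concentrations 0.28–50000 nM from DMSO stock, final DMSO 0.05% (v/v). Nitrite in the supernatant was measured spectrophotometrically at 520 nm.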

[6] = molecular target: T2, Bromodomain-containing protein 4; assay: as §4; assay type: cell-based; summary of the method: as §5
[7] = system: RAW264.7; assay: Cytotoxicity against mouse RAW264.7 cells assessed as cell viability up to 100 uM after 24 hrs by MTT assay; assay type: cell-based; conditions: raw264.7, 24 h
Summary of the method: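 RAW264.7 macrophages seeded at 1 × 10^4 cells/well, settled 18 h at 37 °C, then exposed to inhibitors up to 100 µM for 24 h. Compounds were predissolved in DMSO and diluted in medium, final DMSO 0.05% (v/v). MTT (4 mg/ml) was added for 4 h at 37 °C, formazan solubilized in DMSO, and absorbance read at 570/630 nm.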

[8] = molecular target: T3, Bromodomain-containing protein 3 (Homo sapiens, UniProt Q15059); assay: Displacement of fluorescein-labeled MS574 from recombinant human BRD3 BrD1 after 1 hr by fluorescence anisotropy assay; summary of the method: as §1
[9] = molecular target: SWI/SNF-related matrix-associated actin-dependent regulator of chromatin subfamily A member 4 (Homo sapiens, UniProt P51532); assay: Displacement of fluorescein-labeled MS239 from recombinant human SMARCA4 bromodomain after 1 hr by fluorescence anisotropy assay; summary of the method: as §1
[10] = molecular target: Nucleosome-remodeling factor subunit BPTF (Homo sapiens, UniProt Q12830); assay: Displacement of fluorescein-labeled MS239 from recombinant human BPTF after 1 hr by fluorescence anisotropy assay; summary of the method: as §1
[11] = molecular target: T4, Bromodomain-containing protein 7 (Homo sapiens, UniProt Q9NPI1); assay: Displacement of fluorescein-labeled MS226 from recombinant human BRD7 after 1 hr by fluorescence anisotropy assay; summary of the method: as §1
T4 sequence (Q9NPI1 whole entry): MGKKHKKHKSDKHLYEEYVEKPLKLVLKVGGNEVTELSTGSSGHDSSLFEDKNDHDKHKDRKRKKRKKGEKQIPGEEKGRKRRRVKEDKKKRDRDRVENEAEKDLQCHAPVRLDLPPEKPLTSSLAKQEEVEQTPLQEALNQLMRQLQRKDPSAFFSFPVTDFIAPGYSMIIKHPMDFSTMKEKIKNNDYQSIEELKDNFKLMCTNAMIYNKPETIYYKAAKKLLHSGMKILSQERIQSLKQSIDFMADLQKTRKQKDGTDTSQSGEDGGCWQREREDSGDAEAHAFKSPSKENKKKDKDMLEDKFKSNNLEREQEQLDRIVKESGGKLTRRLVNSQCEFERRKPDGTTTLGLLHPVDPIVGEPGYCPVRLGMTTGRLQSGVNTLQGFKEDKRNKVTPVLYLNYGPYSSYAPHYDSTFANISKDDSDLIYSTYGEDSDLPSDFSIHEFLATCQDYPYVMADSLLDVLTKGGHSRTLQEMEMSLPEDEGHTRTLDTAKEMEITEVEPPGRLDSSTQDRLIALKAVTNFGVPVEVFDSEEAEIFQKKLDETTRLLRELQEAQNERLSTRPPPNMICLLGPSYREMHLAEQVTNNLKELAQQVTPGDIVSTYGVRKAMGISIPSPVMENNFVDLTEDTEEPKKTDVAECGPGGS

[12] = molecular target: Histone acetyltransferase KAT2B (Homo sapiens, UniProt Q92831); assay: Displacement of fluorescein-labeled MS239 from recombinant human PCAF after 1 hr by fluorescence anisotropy assay; summary of the method: as §1
[13] = molecular target: CREB-binding protein (Homo sapiens, UniProt Q92793); assay: Displacement of fluorescein-labeled MS226 from recombinant human CBP bromodomain after 1 hr by fluorescence anisotropy assay; summary of the method: as §1
[14] = molecular target: T3, Bromodomain-containing protein 3; assay: Displacement of fluorescein-labeled MS574 from recombinant human BRD3 BrD2 after 1 hr by fluorescence anisotropy assay; summary of the method: as §1

CREB-binding protein, sequence (Q92793 whole entry): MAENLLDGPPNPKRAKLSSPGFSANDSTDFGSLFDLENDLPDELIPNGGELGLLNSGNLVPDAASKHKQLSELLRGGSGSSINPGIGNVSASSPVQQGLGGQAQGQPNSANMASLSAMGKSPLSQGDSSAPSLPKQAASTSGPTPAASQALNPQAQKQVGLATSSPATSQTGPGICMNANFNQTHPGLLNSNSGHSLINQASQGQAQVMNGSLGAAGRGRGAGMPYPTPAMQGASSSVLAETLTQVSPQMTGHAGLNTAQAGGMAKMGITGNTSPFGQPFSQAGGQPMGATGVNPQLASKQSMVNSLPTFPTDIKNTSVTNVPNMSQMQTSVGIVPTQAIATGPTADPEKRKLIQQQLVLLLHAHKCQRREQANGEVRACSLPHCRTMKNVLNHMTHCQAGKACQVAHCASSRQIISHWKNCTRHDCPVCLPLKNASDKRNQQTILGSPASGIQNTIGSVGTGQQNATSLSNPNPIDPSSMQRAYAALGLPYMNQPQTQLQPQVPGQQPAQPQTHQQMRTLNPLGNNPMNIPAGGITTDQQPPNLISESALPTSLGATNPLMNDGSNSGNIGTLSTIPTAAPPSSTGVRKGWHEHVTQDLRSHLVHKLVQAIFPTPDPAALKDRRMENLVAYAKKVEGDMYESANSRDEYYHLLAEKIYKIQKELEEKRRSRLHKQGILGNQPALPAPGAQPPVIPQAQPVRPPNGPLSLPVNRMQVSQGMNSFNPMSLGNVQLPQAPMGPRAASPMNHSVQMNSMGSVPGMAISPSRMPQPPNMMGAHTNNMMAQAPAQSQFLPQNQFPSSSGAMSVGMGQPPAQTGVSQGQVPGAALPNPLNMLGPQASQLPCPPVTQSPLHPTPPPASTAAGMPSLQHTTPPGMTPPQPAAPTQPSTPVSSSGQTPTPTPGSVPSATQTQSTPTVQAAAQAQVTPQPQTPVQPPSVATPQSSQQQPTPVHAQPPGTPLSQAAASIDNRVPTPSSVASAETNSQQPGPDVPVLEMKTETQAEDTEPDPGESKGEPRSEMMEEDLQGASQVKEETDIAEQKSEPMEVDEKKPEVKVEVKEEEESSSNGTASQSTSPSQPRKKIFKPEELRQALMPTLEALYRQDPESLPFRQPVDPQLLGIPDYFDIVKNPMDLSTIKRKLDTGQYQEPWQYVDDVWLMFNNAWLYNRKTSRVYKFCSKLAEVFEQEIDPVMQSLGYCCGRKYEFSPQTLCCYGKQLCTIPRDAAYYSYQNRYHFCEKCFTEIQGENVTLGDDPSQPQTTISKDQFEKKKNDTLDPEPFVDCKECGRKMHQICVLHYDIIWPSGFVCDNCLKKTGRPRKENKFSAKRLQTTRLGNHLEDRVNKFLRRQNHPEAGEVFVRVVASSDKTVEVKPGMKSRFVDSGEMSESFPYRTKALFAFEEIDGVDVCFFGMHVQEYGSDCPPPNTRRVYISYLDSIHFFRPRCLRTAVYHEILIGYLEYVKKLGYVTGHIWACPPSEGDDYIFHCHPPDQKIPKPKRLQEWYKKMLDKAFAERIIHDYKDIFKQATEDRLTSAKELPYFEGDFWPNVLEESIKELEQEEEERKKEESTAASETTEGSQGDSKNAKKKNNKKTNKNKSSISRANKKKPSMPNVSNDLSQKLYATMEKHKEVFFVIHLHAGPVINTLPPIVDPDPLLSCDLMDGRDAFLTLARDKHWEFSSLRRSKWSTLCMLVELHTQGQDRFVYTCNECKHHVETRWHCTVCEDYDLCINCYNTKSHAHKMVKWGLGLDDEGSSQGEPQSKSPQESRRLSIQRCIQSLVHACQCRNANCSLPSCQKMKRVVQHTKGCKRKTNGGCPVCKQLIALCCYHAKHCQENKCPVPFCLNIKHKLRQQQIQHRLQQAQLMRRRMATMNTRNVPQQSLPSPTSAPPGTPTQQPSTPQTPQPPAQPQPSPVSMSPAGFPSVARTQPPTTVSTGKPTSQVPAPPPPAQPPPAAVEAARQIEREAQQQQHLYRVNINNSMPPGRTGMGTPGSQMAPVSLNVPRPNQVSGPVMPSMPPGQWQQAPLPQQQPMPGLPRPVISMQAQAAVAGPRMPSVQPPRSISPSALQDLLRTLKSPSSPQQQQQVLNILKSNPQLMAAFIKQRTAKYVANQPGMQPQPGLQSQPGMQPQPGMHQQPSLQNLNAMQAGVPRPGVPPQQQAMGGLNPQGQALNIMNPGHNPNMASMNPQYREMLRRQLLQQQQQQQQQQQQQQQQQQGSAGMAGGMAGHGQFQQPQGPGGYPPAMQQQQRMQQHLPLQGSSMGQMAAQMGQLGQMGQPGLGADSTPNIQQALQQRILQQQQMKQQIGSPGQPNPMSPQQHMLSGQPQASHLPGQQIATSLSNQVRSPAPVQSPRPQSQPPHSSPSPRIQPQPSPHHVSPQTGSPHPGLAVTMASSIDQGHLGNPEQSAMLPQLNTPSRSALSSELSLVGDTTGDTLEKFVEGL
SWI/SNF-related matrix-associated actin-dependent regulator of chromatin subfamily A member 4, sequence (P51532 whole entry): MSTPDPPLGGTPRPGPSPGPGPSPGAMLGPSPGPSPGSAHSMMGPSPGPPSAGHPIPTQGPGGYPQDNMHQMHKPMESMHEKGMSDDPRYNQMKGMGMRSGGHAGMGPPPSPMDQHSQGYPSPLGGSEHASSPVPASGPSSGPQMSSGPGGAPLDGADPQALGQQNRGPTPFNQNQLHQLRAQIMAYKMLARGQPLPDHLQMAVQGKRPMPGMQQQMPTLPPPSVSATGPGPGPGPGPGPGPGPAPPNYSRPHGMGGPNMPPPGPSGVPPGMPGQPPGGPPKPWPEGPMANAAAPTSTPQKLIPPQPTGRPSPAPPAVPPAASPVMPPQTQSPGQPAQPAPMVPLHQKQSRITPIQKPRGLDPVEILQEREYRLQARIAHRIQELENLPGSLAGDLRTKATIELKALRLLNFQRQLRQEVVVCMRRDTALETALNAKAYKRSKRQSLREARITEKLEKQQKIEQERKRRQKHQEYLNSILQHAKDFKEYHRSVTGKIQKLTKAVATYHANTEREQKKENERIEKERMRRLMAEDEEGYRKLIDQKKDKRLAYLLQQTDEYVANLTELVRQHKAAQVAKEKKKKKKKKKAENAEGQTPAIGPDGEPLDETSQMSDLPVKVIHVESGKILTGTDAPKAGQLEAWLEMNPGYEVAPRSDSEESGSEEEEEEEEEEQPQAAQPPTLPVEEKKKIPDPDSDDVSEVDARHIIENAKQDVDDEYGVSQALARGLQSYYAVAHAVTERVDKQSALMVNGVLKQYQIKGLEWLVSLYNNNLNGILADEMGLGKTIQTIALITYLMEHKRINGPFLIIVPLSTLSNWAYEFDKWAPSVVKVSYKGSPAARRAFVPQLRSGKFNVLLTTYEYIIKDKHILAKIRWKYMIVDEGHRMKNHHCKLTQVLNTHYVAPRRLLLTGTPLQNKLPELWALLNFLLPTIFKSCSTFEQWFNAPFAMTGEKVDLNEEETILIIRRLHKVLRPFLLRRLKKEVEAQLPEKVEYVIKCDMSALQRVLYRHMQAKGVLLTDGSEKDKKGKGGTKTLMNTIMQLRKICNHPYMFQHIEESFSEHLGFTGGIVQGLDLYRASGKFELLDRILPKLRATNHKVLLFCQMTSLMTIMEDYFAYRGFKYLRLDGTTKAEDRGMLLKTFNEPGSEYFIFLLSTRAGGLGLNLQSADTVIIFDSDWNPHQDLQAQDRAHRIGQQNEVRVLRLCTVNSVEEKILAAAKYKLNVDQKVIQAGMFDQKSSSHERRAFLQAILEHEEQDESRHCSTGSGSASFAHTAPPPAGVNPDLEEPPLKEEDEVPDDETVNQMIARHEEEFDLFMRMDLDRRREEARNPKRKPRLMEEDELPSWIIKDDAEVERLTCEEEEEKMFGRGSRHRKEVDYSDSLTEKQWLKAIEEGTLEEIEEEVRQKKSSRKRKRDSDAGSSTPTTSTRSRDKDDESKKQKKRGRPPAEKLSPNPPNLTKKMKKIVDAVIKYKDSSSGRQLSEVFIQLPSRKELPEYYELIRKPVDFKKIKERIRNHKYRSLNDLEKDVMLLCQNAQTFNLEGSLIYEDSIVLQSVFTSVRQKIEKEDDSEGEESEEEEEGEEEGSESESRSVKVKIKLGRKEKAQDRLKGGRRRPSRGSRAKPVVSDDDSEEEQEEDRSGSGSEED
T3 sequence (Q15059 whole entry): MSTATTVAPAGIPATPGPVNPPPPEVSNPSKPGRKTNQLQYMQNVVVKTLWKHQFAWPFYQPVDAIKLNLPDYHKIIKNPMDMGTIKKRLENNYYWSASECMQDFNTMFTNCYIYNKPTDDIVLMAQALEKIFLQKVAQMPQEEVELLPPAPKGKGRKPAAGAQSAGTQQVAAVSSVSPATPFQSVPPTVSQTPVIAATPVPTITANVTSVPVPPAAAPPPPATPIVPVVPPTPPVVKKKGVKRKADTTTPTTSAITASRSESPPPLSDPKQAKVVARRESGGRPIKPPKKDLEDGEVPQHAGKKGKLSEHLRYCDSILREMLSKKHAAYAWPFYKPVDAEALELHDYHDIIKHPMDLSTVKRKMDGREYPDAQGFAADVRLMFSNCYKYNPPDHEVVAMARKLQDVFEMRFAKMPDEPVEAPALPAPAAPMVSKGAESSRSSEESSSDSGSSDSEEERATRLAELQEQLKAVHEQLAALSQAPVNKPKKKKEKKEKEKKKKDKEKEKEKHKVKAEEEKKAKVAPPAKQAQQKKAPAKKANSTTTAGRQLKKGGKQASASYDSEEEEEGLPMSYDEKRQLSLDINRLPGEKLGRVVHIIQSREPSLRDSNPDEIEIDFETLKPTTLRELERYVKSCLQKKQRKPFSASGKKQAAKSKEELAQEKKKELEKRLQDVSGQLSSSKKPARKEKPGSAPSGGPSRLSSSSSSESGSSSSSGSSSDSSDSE

Ki [1] | Ki ([2]; read-out: Ki) | Structure (SMILES) | further results
5.92 µM | 0.9 µM | Cc1cc(/N=N/c2ccc(S(=O)(=O)Nc3cc(Cl)ccn3)cc2)cc(C)c1O | –
9.1 µM | 6.02 µM | Cc1nc(/N=N/c2ccc(S(=O)(=O)Nc3ccccn3)cc2)c(C)c(C)c1O | –
– | – | Cc1cc(/N=N/c2ccc(S(=O)(=O)Nc3ccccn3)cc2)c(N)c(Cl)c1O | inhibition [3]: Dose-dependent effect; IC50 [4]: 3.8 µM; inhibition [5]: Dose-dependent effect; IC50 [6]: 3.4 µM; Activity [7]: Non-toxic; Ki [8]: 0.24 µM; Ki [9]: < 6.56 µM; Ki [10]: 1.62 µM; Ki [11]: < 1.43 µM; Ki [12]: < 3.34 µM; Ki [13]: 5.59 µM; Ki [14]: 0.32 µM
– | – | Cc1nc(/N=N/c2ccc(S(=O)(=O)Nc3ccccn3)cc2)c(CO)c(CN)c1O | inhibition [2]: inactive
6.37 µM | 4.92 µM | Cc1cc(C)c(S(=O)(=O)O)cc1/N=N/c1cc(C)c(O)c(C)c1 | –
7.12 µM | 7.89 µM | Cc1cc(/N=N/c2ccc(S(=O)(=O)N(C)c3ccccn3)cc2)cc(C)c1O | –
19.7 µM | 10.8 µM | Cc1cc(/N=N/c2cc(S(=O)(=O)O)c(C)cc2C)c(N)cc1O [ISCHEMIN] | –
4.29 µM | 0.52 µM | O=S(=O)(Nc1ccccn1)c1ccc(/N=N/c2cc(Br)c(O)c(Br)c2)cc1 | –
40.4 µM | 5.97 µM | Cc1cc(/N=N/c2cccc(S(=O)(=O)Nc3ccccn3)c2)cc(C)c1O | –
4.81 µM | 1.4 µM | Cc1cc(/N=N/c2ccc(S(=O)(=O)Nc3ccccn3)cc2)cc(Cl)c1O | –
– | – | Cc1cc(/N=N/c2ccc(S(=O)(=O)Nc3ccccn3)cc2)c(N)cc1O | inhibition [3]: Dose-dependent effect; IC50 [4]: 4.9 µM; inhibition [5]: Dose-dependent effect; IC50 [6]: 3.8 µM; Activity [7]: Non-toxic; Ki [8]: 0.1 µM; Ki [9]: 7.97 µM; Ki [10]: 6.06 µM; Ki [11]: 2.72 µM; Ki [12]: 5.52 µM; Ki [13]: 2.18 µM; Ki [14]: 0.14 µM
24.6 µM | 2.31 µM | Cc1cc(/N=N/c2ccc(S(=O)(=O)Nc3ccccn3)cc2)nc(C)c1O | –
4.48 µM | 2.79 µM | Cc1cc(/N=N/c2ccc(S(=O)(=O)Nc3ccccn3)cc2)cc(Br)c1O | –
7.77 µM | 3.13 µM | COc1cc(/N=N/c2cc(C)c(O)c(C)c2)ccc1S(=O)(=O)Nc1ccccn1 | –
7.77 µM | 6.13 µM | Cc1cc(/N=N/c2ccc(S(=O)(=O)Nc3cccc(C(F)(F)F)c3)cc2)cc(C)c1O | –
7.14 µM | 10.7 µM | Cc1cc(/N=N/c2ccc(S(=O)(=O)Nc3ccc(C(F)(F)F)cc3)cc2)cc(C)c1O | –
– | – | CC(C)(C)c1cc(/N=N/c2ccc(S(=O)(=O)Nc3ccccn3)cc2)cc(C(C)(C)C)c1O | inhibition [1]: inactive; inhibition [2]: inactive
4.3 µM | 0.91 µM | Cc1cc(/N=N/c2ccc(S(=O)(=O)Nc3ccccn3)cc2)cc(C)c1O | inhibition [3]: Dose-dependent effect; IC50 [4]: 16 µM; inhibition [5]: Dose-dependent effect; IC50 [6]: 46.3 µM; Activity [7]: Non-toxic; Ki [8]: 1.64 µM; Ki [9]: < 6.56 µM; Ki [11]: 3.54 µM; Ki [13]: 7.15 µM; Ki ([2]; read-out: pKi (converted)): 0.912 µM; Ki [14]: 2.48 µM
4.89 µM | 1.27 µM | O=S(=O)(Nc1ccccn1)c1ccc(/N=N/c2cc(Cl)c(O)c(Cl)c2)cc1 | –
5.39 µM | 1.28 µM | COc1cc(/N=N/c2ccc(S(=O)(=O)Nc3ccccn3)cc2)c(N)cc1O | –
1.38 µM | 0.32 µM | Cc1cc(/N=N/c2ccc(S(=O)(=O)Nc3ccc(C(=O)O)cn3)cc2)cc(C)c1O | –
3.91 µM | 4.59 µM | O=S(=O)(Nc1ccccn1)c1ccc(/N=N/c2ccc(O)c(O)c2)cc1 | –

Ki [1] | Ki ([2]; read-out: Ki) | Structure (SMILES) | further results
– | – | CC(C)c1cc(/N=N/c2ccc(S(=O)(=O)Nc3ccccn3)cc2)cc(C(C)C)c1O | inhibition [1]: inactive; inhibition [2]: inactive
– | – | Cc1nc(/N=N/c2ccc(S(=O)(=O)Nc3ccccn3)cc2)c(CO)c(C)c1O | inhibition [2]: inactive
4.69 µM | 4.67 µM | O=S(=O)(Nc1ccccn1)c1ccc(/N=N/c2ccc(O)c(Br)c2)cc1 | –
3.44 µM | 1.3 µM | Cc1cc(/N=N/c2ccc(S(=O)(=O)Nc3ccc(F)cn3)cc2)cc(C)c1O | –
6.16 µM | 1.3 µM | O=S(=O)(Nc1ccccn1)c1ccc(/N=N/c2ccc(O)c(Cl)c2)cc1 | –
12.2 µM | 9.6 µM | Cc1cc(/N=N/c2ccc(S(=O)(=O)Nc3ccc(C(N)=O)cc3)cc2)cc(C)c1O | –
8.87 µM | 1.84 µM | Cc1cc(/N=N/c2ccc(S(=O)(=O)Nc3ccc(F)cc3)cc2)cc(C)c1O | –
6.59 µM | 6.48 µM | COc1ccc(NS(=O)(=O)c2ccc(/N=N/c3cc(C)c(O)c(C)c3)cc2)cc1 | –
3.27 µM | 2.39 µM | Cc1cc(/N=N/c2ccc(S(=O)(=O)Nc3ccccn3)cc2)cc(O)c1O | –
– | – | COc1c(C)cc(/N=N/c2ccc(S(=O)(=O)Nc3ccccn3)cc2)cc1C | inhibition [1]: inactive; inhibition [2]: inactive
38.7 µM | 6.54 µM | Cc1cc(/N=N/c2ccc(S(=O)(=O)Nc3ccc(Br)cn3)cc2)cc(C)c1O | –
2.23 µM | 0.5 µM | COc1ccc(NS(=O)(=O)c2ccc(/N=N/c3cc(C)c(O)c(C)c3)cc2)nc1 | –
– | – | O=S(=O)(Nc1ccccn1)c1ccc(/N=N/c2ccc(O)c3c2CCCC3)cc1 | inhibition [2]: Active
6.83 µM | 9.45 µM | O=S(=O)(Nc1ccccn1)c1ccc(/N=N/c2ccc(O)c(C(F)(F)F)c2)cc1 | –
8.2 µM | 6.43 µM | Cc1cc(/N=N/c2ccc(S(=O)(=O)Nc3ccccn3)cc2)ccc1O | –
– | – | Cc1nc(/N=N/c2ccc(S(=O)(=O)Nc3ccccn3)cc2)c(CO)c(C=O)c1O | inhibition [2]: inactive
> 100 µM | > 100 µM | Cc1cc(/N=N/c2ccc(S(=O)(=O)NCc3ccc(C(F)(F)F)cc3)cc2)cc(C)c1O | –
– | – | O=S(=O)(Nc1ccccn1)c1ccc(/N=N/c2ccc(O)c3ccccc23)cc1 | inhibition [2]: Active
– | – | CC(=O)Nc1c(C)cc(/N=N/c2ccc(S(=O)(=O)Nc3ccccn3)cc2)cc1C | inhibition [1]: inactive; inhibition [2]: inactive
5.84 µM | 0.73 µM | Cc1cc(/N=N/c2ccc(S(=O)(=O)Nc3ccc(Cl)cn3)cc2)cc(C)c1O | –
– | – | O=S(=O)(Nc1ccccn1)c1ccc(/N=N/c2ccc(O)c3c2NCCC3)cc1 | inhibition [2]: Active
– | – | CC1(C)Cc2c(/N=N/c3ccc(S(=O)(=O)Nc4ccccn4)cc3)ccc(O)c2O1 | inhibition [2]: Active
